Experimental data published in ChEMBL document CHEMBL2385045, “Discovery of novel 4-(2-fluorophenoxy)quinoline derivatives bearing 4-oxo-1,4-dihydrocinnoline-3-carboxamide moiety as c-Met kinase inhibitors” (Bioorg Med Chem, 2013).

What was measured:
[1] = molecular target: T1, Hepatocyte growth factor receptor (Homo sapiens, UniProt P08581); assay: Inhibition of c-Met (unknown origin)
Procedure, shortened: (§1)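 HTRF kinase assay on plates precoated with 20 µg/mL poly(Glu,Tyr) 4:1. ATP (10 mM solution) in 50 mM HEPES pH 7.0 buffer with DTT, MgCl₂, MnCl₂ and 0.1% NaN₃. Compound in 1% DMSO; reaction started with purified kinase and run 30 min at 25 °C. Inhibition relative to enzyme and no-enzyme controls; IC50 from the inhibition curves.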

[2] = tested on: SMMC-7721; assay: Cytotoxicity against c-Met-dependent human SMMC7721 cells assessed as growth inhibition after 72 hrs by MTT assay; type: functional, cell-based; conditions: SMMC-7721, 72 h
Procedure, shortened: (§2)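 Cells grown in MEM with 10% FBS. About 4×10³ cells/well were seeded and incubated 24 h at 37 °C, 5% CO₂, then exposed to compound for 72 h. MTT was added (terminal 5 µg/mL) for 4 h at 37 °C, and formazan was dissolved in DMSO. IC50 is the mean of three determinations.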

[3] = Cytotoxicity against c-Met-dependent human U87MG cells assessed as growth inhibition after 72 hrs by MTT assay; type: functional, cell-based, U-87MG ATCC; conditions: U-87 MG; procedure, shortened: as §2
[4] = tested on: MKN-45; assay: Cytotoxicity against c-Met-dependent human MKN45 cells assessed as growth inhibition after 72 hrs by MTT assay; conditions: MKN-45, 72 h
[5] = tested on: HT-29; assay: Cytotoxicity against c-Met-dependent human HT-29 cells assessed as growth inhibition after 72 hrs by MTT assay; conditions: HT-29, 72 h
[6] = tested on: A549; assay: Cytotoxicity against c-Met-dependent human A549 cells assessed as growth inhibition after 72 hrs by MTT assay; conditions: A549, 72 h
[7] = Cytotoxicity against c-Met-independent human H460 cells assessed as growth inhibition after 72 hrs by MTT assay; conditions: NCI-H460, 72 h
[8] = molecular target: Mast/stem cell growth factor receptor Kit (Homo sapiens, UniProt P10721); assay: Inhibition of c-Kit (unknown origin) using poly (Glu, Tyr) 4:1 as substrate after 30 mins by HTRF assay
Procedure, shortened: as §1, with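 “°C. Stopped with Streptavidin-XL665 plus TK antibody cryptate and read at 320/615.” for “°C.”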

[9] = molecular target: Epidermal growth factor receptor (Homo sapiens, UniProt P00533); assay: Inhibition of EGFR (unknown origin) using poly (Glu, Tyr) 4:1 as substrate after 30 mins by HTRF assay
Procedure, shortened: as §1, with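 “°C. Stopped with Streptavidin-XL665 plus TK antibody cryptate and read at 320/615.” for “°C.”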

[10] = molecular target: Platelet-derived growth factor receptor alpha (Homo sapiens, UniProt P16234); assay: Inhibition of PDGFRalpha (unknown origin) using poly (Glu, Tyr) 4:1 as substrate after 30 mins by HTRF assay
Procedure, shortened: as §1, with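 “°C. Stopped with Streptavidin-XL665 plus TK antibody cryptate and read at 320/615.” for “°C.”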

[11] = molecular target: T2, Receptor-type tyrosine-protein kinase FLT3 (Homo sapiens, UniProt P36888); assay: Inhibition of Flt-3 (unknown origin) using poly (Glu, Tyr) 4:1 as substrate after 30 mins by HTRF assay
T2 sequence (P36888 whole entry): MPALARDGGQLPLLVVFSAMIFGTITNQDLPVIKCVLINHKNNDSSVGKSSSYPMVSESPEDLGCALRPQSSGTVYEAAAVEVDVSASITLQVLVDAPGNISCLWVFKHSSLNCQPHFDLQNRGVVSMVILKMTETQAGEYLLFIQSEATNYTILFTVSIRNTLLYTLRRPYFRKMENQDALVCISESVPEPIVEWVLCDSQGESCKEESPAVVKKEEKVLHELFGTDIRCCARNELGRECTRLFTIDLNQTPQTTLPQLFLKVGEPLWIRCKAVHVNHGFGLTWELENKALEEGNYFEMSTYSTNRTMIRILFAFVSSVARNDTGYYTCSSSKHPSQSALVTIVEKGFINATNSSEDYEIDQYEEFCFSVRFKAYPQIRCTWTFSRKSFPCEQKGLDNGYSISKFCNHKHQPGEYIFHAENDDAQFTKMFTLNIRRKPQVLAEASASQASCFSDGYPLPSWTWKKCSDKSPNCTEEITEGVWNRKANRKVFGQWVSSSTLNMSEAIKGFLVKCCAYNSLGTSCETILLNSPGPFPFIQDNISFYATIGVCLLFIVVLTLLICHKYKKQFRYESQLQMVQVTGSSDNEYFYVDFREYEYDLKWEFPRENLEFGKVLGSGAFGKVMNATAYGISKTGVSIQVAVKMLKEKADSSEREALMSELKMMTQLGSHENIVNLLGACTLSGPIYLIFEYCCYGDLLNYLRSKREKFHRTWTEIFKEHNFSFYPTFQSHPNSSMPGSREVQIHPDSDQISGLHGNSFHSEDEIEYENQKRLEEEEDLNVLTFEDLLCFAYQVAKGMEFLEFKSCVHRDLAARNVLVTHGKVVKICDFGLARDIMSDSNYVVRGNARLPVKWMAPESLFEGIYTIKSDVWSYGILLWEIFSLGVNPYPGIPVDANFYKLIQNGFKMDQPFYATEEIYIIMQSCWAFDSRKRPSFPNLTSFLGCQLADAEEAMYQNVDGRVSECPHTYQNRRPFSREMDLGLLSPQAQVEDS
Procedure, shortened: as §1, with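 “°C. Stopped with Streptavidin-XL665 plus TK antibody cryptate and read at 320/615.” for “°C.”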

[12] = molecular target: T3, Vascular endothelial growth factor receptor 2 (Homo sapiens, UniProt P35968); assay: Inhibition of VEGFR-2 (unknown origin) using poly (Glu, Tyr) 4:1 as substrate after 30 mins by HTRF assay
Procedure, shortened: as §1, with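 “°C. Stopped with Streptavidin-XL665 plus TK antibody cryptate and read at 320/615.” for “°C.”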

[13] = molecular target: T1, Hepatocyte growth factor receptor; assay: Inhibition of c-Met (unknown origin) using poly (Glu, Tyr) 4:1 as substrate after 30 mins by HTRF assay
[14] = molecular target: T1, Hepatocyte growth factor receptor; assay: Inhibition of wild type GST-tagged c-Met kinase domain (1058 to 1365) (unknown origin) expressed in Sf9 cells by HTRF assay
[15] = molecular target: T3, Vascular endothelial growth factor receptor 2; assay: Inhibition of VEGFR-2 (unknown origin)

Which IC50 [1] does the source give for COc1cc2c(Oc3ccc(-c4cnc(Nc5ccccc5)n(C)c4=O)cc3F)ccnc2cc1OCCCN1CCOCC1 here?
The IC50 was 4.9 nM.

Which IC50 [2] does the source give for COc1cc2c(Oc3ccc(NC(=O)c4nn(-c5ccc(Cl)c(C(F)(F)F)c5)c5ccccc5c4=O)cc3F)ccnc2cc1OCCCN1CCC(C)CC1 here?
Its IC50 is 370 nM.

And the IC50 [3]?
The IC50 was 540 nM.

What about the IC50 [4] of the same molecule?
Its IC50 is 140 nM.

And the IC50 [5]?
Its IC50 is 490 nM.

What about the IC50 [6] of the same molecule?
Its IC50 is 240 nM.

What about the IC50 [7] of the same molecule?
The IC50 was 110 nM.

For COc1cc2c(Oc3ccc(NC(=O)c4nn(-c5ccccc5C(F)(F)F)c5ccccc5c4=O)cc3F)ccnc2cc1OCCCN1CCCC1, which IC50 [8] is on record?
Its IC50 is 3.9 nM.

And the IC50 [9]?
Its IC50 is over 10000 nM.

And the IC50 [10]?
Its IC50 is 27.3 nM.

And the IC50 [11]?
Its IC50 is 8.5 nM.

And the IC50 [12]?
Its IC50 is 15.4 nM.

What about the IC50 [2] of the same molecule?
Its IC50 is 250 nM.

What about the IC50 [3] of the same molecule?
Its IC50 is 350 nM.

What about the IC50 [4] of the same molecule?
The IC50 was 22 nM.

And the IC50 [5]?
Its IC50 is 110 nM.

And the IC50 [6]?
Its IC50 is 35 nM.

What about the IC50 [7] of the same molecule?
The IC50 was 55 nM.

What about the IC50 [13] of the same molecule?
The IC50 was 0.59 nM.

Which results are given for COc1cc2c(Oc3ccc(NC(=O)c4nn(-c5cccc(C(F)(F)F)c5)c5ccccc5c4=O)cc3F)ccnc2cc1OCCCN1CCCCC1?
IC50 [2]: 330 nM; IC50 [3]: 1620 nM; IC50 [4]: 270 nM; IC50 [5]: 560 nM; IC50 [6]: 310 nM; IC50 [7]: 1030 nM

Which IC50 [2] does the source give for COc1cc2c(Oc3ccc(NC(=O)c4nn(-c5ccc(Cl)cc5)c5ccccc5c4=O)cc3F)ccnc2cc1OCCCN1CCCCC1 here?
Its IC50 is 330 nM.

And the IC50 [3]?
The IC50 was 1620 nM.

What about the IC50 [4] of the same molecule?
The IC50 was 230 nM.

And the IC50 [5]?
The IC50 was 2120 nM.

And the IC50 [6]?
Its IC50 is 200 nM.

And the IC50 [7]?
The IC50 was 640 nM.

With COc1cc2c(Oc3ccc(-c4cnc(Cc5ccccc5)n(C)c4=O)cc3F)ccnc2cc1OCCCN1CCOCC1 as the molecule, how does the IC50 [14] read?
The IC50 was 8.9 nM.

Which IC50 [15] does the source give for COc1cc2c(Oc3ccc(NC(=O)N4CCN(c5ccccc5)C4=O)cc3F)ccnc2cc1OCCCN1CCOCC1 here?
Its IC50 is 30 nM.
